Measurements published in ChEMBL document CHEMBL1123793, “Analysis of structure-activity relationships in renin substrate analogue inhibitory peptides” (J Med Chem, 1987).
*1 amine or outer side, *2 acyl side, *3 side chain or, on linkers, in order; H or OH if unused. Where a SMILES comes first, the peptide text is derived from it. [ ]: non-standard residue; d: D form. The star is where a group is joined. X2 = CC[C@H](C)[C@H](N*)C(=O)NC(=O)[C@@H](N)Cc1ccccc1; Sta = CC(C)C[C@H](N)[C@@H](O)CC(=O)O; X1 = CC(C)CC(N[*:1])C(O)CC(=O)[*:2]; hhPhe = N[C@@H](CCCc1ccccc1)C(=O)O; X3 = CC(=O)[C@H](CCCCN)N*; Orn = NCCC[C@H](N)C(=O)O; Nva = CCC[C@H](N)C(=O)O; For = O=C*

target: T1, Renin (Rattus norvegicus, UniProt P08424); assay: Inhibitory potency on plasma renin obtained from Sprague-Dawley rats; assay type: cell-free
T1 sequence (P08424 whole entry): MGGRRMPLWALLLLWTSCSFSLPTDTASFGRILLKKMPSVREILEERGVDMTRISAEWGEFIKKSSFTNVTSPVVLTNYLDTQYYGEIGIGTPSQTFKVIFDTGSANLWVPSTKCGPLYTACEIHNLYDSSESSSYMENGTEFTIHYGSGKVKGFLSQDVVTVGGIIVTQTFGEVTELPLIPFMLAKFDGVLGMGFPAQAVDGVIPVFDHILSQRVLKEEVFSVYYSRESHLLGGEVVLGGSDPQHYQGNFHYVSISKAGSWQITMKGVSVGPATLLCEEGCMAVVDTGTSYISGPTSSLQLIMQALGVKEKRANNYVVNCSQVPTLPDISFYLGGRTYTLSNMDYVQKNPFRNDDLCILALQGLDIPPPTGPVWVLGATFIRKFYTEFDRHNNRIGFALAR
Method in brief: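 Dog, rabbit or rat plasma was collected into 5 mM EDTA at 0 °C, spun at 4 °C, then given PMSF 5 mM and 8-hydroxyquinoline sulfate 3 mM. Plasma at pH 7.4 with serial inhibitor dilutions was incubated 1 h at 37 °C, with a 0 °C blank. The reaction was quenched at pH 8.5, and angiotensin I was measured by RIA with ¹²⁵I tracer in anti-AI-coated tubes. The ratio is species IC50 divided by human IC50.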

Q: How did the IC50 turn out when `CC[C@H](C)[C@H](NC(=O)C[C@H](O)[C@H](CC(C)C)NC(=O)[C@H](Cc1c[nH]cn1)NC(=O)[C@H](Cc1ccccc1)NC(=O)[C@@H]1CCCN1C(=O)[C@H](Cc1c[nH]cn1)NC(=O)[C@@H]1CCCN1)C(=O)N[C@@H](Cc1ccccc1)C(N)=O` (H-PHPFH[Sta]IF-NH2) was run?
A: Its IC50 is greater than 1 µM.

target: T2, Renin (Homo sapiens, UniProt P00797); assay: Inhibitory activity against human plasma renin; assay type: cell-free
T2 sequence (P00797 whole entry): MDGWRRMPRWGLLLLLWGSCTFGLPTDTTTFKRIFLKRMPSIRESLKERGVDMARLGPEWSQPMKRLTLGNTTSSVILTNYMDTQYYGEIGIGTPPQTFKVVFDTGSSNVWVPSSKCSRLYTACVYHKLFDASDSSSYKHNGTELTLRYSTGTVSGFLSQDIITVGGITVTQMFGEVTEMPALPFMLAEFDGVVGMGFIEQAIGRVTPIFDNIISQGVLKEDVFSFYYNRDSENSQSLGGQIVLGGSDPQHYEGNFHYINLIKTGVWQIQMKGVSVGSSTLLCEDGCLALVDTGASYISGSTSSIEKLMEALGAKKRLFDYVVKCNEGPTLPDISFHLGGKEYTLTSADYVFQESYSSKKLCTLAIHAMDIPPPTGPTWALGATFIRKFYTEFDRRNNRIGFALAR
Method in brief: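 Pooled human plasma from about 500 hypertensive patients, collected by renal vein catheterization into chilled EDTA, trypsin-activated. PMSF 5 mM, 8-hydroxyquinoline sulfate 3 mM and a further 5 mM EDTA were added, giving about 10 ng AI mL⁻¹ h⁻¹. Plasma at pH 7.4 with serial peptide dilutions was incubated 1 h at 37 °C against a 0 °C blank, quenched at pH 8.5, and angiotensin I was measured by RIA.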

Q: Which IC50 does the source give for `CC(C)[C@H](NC(=O)[C@@H](CCCc1ccccc1)NC(=O)[C@H](Cc1c[nH]cn1)NC(=O)[C@H](Cc1ccccc1)NC(=O)[C@@H]1CCCN1C(=O)[C@H](Cc1c[nH]cn1)NC(=O)[C@@H]1CCCN1)C(=O)N[C@@H](Cc1ccc(O)cc1)C(=O)N[C@@H](CCCCN)C(N)=O` here?
A: Its IC50 is 0.027 µM.

Q: For `CC[C@H](C)[C@H](NC(=O)CC(O)C(CC(C)C)NC(=O)[C@@H](N)Cc1ccccc1)C(=O)NC(=O)[C@@H](N)Cc1ccccc1` (stereo partly drawn), which IC50 is on record?
A: Its IC50 is greater than 100 µM.

Q: Which IC50 does the source give for `CC[C@H](C)[C@H](NC(=O)CC(O)C(CC(C)C)NC(=O)[C@H](Cc1cnc[nH]1)NC(=O)[C@H](Cc1ccccc1)NC(=O)[C@@H]1CCCN1)C(=O)NC(=O)[C@@H](N)Cc1ccccc1` (stereo partly drawn) here?
A: The IC50 was 0.22 µM.

Q: `CC[C@H](C)[C@H](NC(=O)CC(O)C(CC(C)C)NC(=O)[C@H](Cc1ccccc1)NC(=O)[C@H](Cc1ccccc1)NC(=O)[C@@H]1CCCN1)C(=O)NC(=O)[C@@H](N)Cc1ccccc1` (stereo partly drawn) was tested. Which IC50 did it give?
A: Its IC50 is 0.43 µM.

Q: With `CC(C)CC(NC(=O)[C@H](Cc1c[nH]cn1)NC(=O)[C@H](Cc1ccccc1)NC(=O)[C@@H]1CCCN1)C(O)CC(N)=O` (stereo partly drawn) as the compound, how does the IC50 read?
A: The IC50 was 68 µM.

Q: Which IC50 does the source give for `CC(C)[C@H](NC(=O)[C@H](Cc1ccccc1)NC[C@H](Cc1ccccc1)NC(=O)[C@H](Cc1cnc[nH]1)NC(=O)[C@H](Cc1ccccc1)NC(=O)[C@@H]1CCCN1C(=O)[C@H](N)Cc1cnc[nH]1)C(=O)N[C@@H](Cc1ccc(O)cc1)C(=O)O` here?
A: Its IC50 is 0.58 µM.

Q: For `CC[C@H](C)[C@H](NC(=O)CC(O)C(CC(C)C)NC(=O)[C@H](Cc1cnc[nH]1)NC(=O)[C@H](Cc1ccccc1)NC(=O)[C@@H]1CCCN1C(C)=O)C(=O)N[C@@H](Cc1cnc[nH]1)C(=O)N[C@@H](CCCCN)C(=O)O` (stereo partly drawn) (Ac-PFH[X1]IHK-OH), which IC50 is on record?
A: The IC50 was 0.04 µM.

Q: How did the IC50 turn out when `CC[C@H](C)[C@H](NC(=O)[C@H](CCCc1ccccc1)NC(=O)[C@H](Cc1cnc[nH]1)NC(=O)[C@H](Cc1ccccc1)NC(=O)[C@@H]1CCCN1C(C)=O)C(=O)N[C@@H](Cc1cnc[nH]1)C(=O)N[C@@H](CCCCN)C(C)=O` (Ac-PFH[hhPhe]IH-X3) was run?
A: The IC50 was 0.046 µM.

Q: `CC[C@H](C)[C@H](NC(=O)CC(O)C(CC(C)C)NC(=O)[C@H](Cc1cnc[nH]1)NC(=O)[C@H](Cc1ccccc1)NC(=O)[C@@H]1CCCN1C(=O)[C@H](Cc1cnc[nH]1)NC(=O)[C@@H]1CCCN1C(C)=O)C(=O)N[C@@H](Cc1cnc[nH]1)C(=O)N[C@@H](CCCCN)C(=O)O` (stereo partly drawn) (Ac-PHPFH[X1]IHK-OH) was tested. Which IC50 did it give?
A: The IC50 was 0.02 µM.

Q: Which IC50 does the source give for `CC(C)CC(NC(=O)[C@H](Cc1cnc[nH]1)NC(=O)[C@H](Cc1ccccc1)NC(=O)[C@@H]1CCCN1C(=O)[C@@H](N)Cc1cnc[nH]1)C(O)CC(=O)N[C@H](C(=O)N[C@@H](Cc1ccc(O)cc1)C(=O)N[C@@H](CCCCN)C(=O)O)C(C)C` (stereo partly drawn) (H-HPFH[X1]VYK-OH) here?
A: The IC50 was 0.4 µM.

Q: Which IC50 does the source give for `CC(C)[C@H](NC(=O)[C@H](CCCN)NC(=O)[C@H](Cc1c[nH]cn1)NC(=O)[C@H](Cc1ccccc1)NC(=O)[C@@H]1CCCN1)C(=O)N[C@@H](Cc1ccc(O)cc1)C(=O)N[C@@H](CCCCN)C(N)=O` (H-PFH[Orn]VYK-NH2) here?
A: The IC50 was 100 µM.

Q: Which IC50 does the source give for `CC[C@H](C)[C@H](NC(=O)CC(O)C(CC(C)C)NC(=O)[C@H](Cc1c[nH]cn1)NC(=O)[C@H](Cc1ccccc1)NC(=O)[C@@H]1CCCN1)C(=O)N[C@@H](Cc1c[nH]cn1)C(=O)N[C@@H](CCCCN)C(=O)O` (stereo partly drawn) (H-PFH[X1]IHK-OH) here?
A: The IC50 was 0.9 µM.

Q: `CC[C@H](C)[C@H](NC(=O)CC(O)C(CC(C)C)NC(=O)[C@H](Cc1ccccc1)NC(=O)[C@H](Cc1ccccc1)NC(=O)[C@@H]1CCCN1C(=O)[C@H](Cc1c[nH]cn1)NC(=O)[C@@H]1CCCN1)C(=O)NC(=O)[C@@H](N)Cc1ccccc1` (stereo partly drawn) (H-PHPFF[X1]-X2) was tested. Which IC50 did it give?
A: Its IC50 is 0.03 µM.

Q: How did the IC50 turn out when `CCC[C@H](NC(=O)[C@H](Cc1c[nH]cn1)NC(=O)[C@H](Cc1ccccc1)NC(=O)[C@@H]1CCCN1C(=O)[C@H](Cc1c[nH]cn1)NC(=O)[C@@H]1CCCN1)C(=O)N[C@H](C(=O)NC(=O)[C@@H](N)Cc1ccccc1)[C@@H](C)CC` (H-PHPFH[Nva]-X2) was run?
A: Its IC50 is greater than 1000 µM.

Q: `CC(C)C[C@H](NC(=O)[C@H](Cc1c[nH]cn1)NC(=O)[C@H](Cc1ccccc1)NC(=O)[C@@H]1CCCN1C(=O)[C@H](Cc1c[nH]cn1)NC(=O)[C@@H]1CCCN1)[C@@H](O)CC(N)=O` (H-PHPFH[Sta]-NH2) was tested. Which IC50 did it give?
A: Its IC50 is 0.9 µM.

Q: Which IC50 does the source give for `CC[C@H](C)[C@H](NC(=O)[C@H](CCCc1ccccc1)NC(=O)[C@H](Cc1c[nH]cn1)NC(=O)[C@H](Cc1ccccc1)NC(=O)[C@@H]1CCCN1C(=O)[C@H](Cc1c[nH]cn1)NC(=O)[C@@H]1CCCN1)C(=O)N[C@@H](Cc1ccccc1)C(N)=O` (H-PHPFH[hhPhe]IF-NH2) here?
A: The IC50 was 0.03 µM.

Q: With `CC[C@H](C)[C@H](NC(=O)[C@H](CCCc1ccccc1)NC(=O)[C@H](Cc1cnc[nH]1)NC(=O)[C@H](Cc1ccccc1)NC(=O)[C@@H]1CCCN1C(=O)[C@H](Cc1cnc[nH]1)NC(=O)[C@@H]1CCCN1)C(=O)N[C@@H](Cc1cnc[nH]1)C(=O)N[C@@H](CCCCN)C(C)=O` (H-PHPFH[hhPhe]IH-X3) as the compound, how does the IC50 read?
A: Its IC50 is 0.03 µM.

Q: Which IC50 does the source give for `CC[C@H](C)[C@H](NC(=O)[C@H](CCCc1ccccc1)NC(=O)[C@H](CCCCN)NC(=O)[C@H](Cc1ccccc1)NC(=O)[C@@H]1CCCN1C(=O)[C@H](Cc1c[nH]cn1)NC(=O)[C@@H]1CCCN1)C(=O)N[C@@H](Cc1ccccc1)C(N)=O` (H-PHPFK[hhPhe]IF-NH2) here?
A: The IC50 was 3.9 µM.

Q: With `CC[C@H](C)[C@H](NC(=O)[C@H](CCCc1ccccc1)NC(=O)[C@H](Cc1c[nH]cn1)NC(=O)[C@H](Cc1cn(C=O)c2ccccc12)NC(=O)[C@@H]1CCCN1)C(=O)N[C@@H](Cc1ccccc1)C(N)=O` (H-PW(For)H[hhPhe]IF-NH2) as the compound, how does the IC50 read?
A: Its IC50 is 0.067 µM.

Q: For `CC[C@H](C)[C@H](NC(=O)[C@H](CCCc1ccccc1)NC(=O)[C@H](Cc1c[nH]cn1)NC(=O)[C@H](Cc1cn(C=O)c2ccccc12)NC(=O)[C@@H]1CCCN1)C(=O)N[C@@H](Cc1cn(C=O)c2ccccc12)C(N)=O` (H-PW(For)H[hhPhe]IW(For)-NH2), which IC50 is on record?
A: Its IC50 is 0.24 µM.

Q: With `CC[C@H](C)[C@H](NC(=O)CC(O)C(CC(C)C)NC(=O)[C@H](Cc1cnc[nH]1)NC(=O)[C@H](Cc1ccccc1)NC(=O)[C@@H]1CCCN1C(=O)[C@H](Cc1cn(C=O)c2ccccc12)NC(=O)[C@@H]1CCCN1)C(=O)N[C@@H](Cc1cn(C=O)c2ccccc12)C(N)=O` (stereo partly drawn) (H-PW(For)PFH[X1]IW(For)-NH2) as the compound, how does the IC50 read?
A: Its IC50 is 0.016 µM.

Q: Which IC50 does the source give for `CC[C@H](C)[C@H](NC(=O)[C@H](CCCc1ccccc1)NC(=O)[C@H](Cc1c[nH]cn1)NC(=O)[C@H](Cc1ccccc1)NC(=O)[C@@H]1CCCN1C(=O)[C@H](Cc1cn(C=O)c2ccccc12)NC(=O)[C@@H]1CCCN1)C(=O)N[C@@H](Cc1cn(C=O)c2ccccc12)C(N)=O` (H-PW(For)PFH[hhPhe]IW(For)-NH2) here?
A: The IC50 was 0.027 µM.

Q: How did the IC50 turn out when `CC[C@H](C)[C@H](NC(=O)[C@H](CCCc1ccccc1)NC(=O)[C@H](Cc1c[nH]cn1)NC(=O)[C@H](Cc1cn(C=O)c2ccccc12)NC(=O)[C@@H]1CCCN1C(=O)[C@H](Cc1cn(C=O)c2ccccc12)NC(=O)[C@@H]1CCCN1)C(=O)N[C@@H](Cc1ccccc1)C(N)=O` (H-PW(For)PW(For)H[hhPhe]IF-NH2) was run?
A: The IC50 was 0.03 µM.

Q: `CC[C@H](C)[C@H](NC(=O)[C@H](CCCc1ccccc1)NC(=O)[C@H](Cc1c[nH]cn1)NC(=O)[C@H](Cc1cn(C=O)c2ccccc12)NC(=O)[C@@H]1CCCN1C(=O)[C@H](Cc1cn(C=O)c2ccccc12)NC(=O)[C@@H]1CCCN1)C(=O)N[C@@H](Cc1cn(C=O)c2ccccc12)C(N)=O` (H-PW(For)PW(For)H[hhPhe]IW(For)-NH2) was tested. Which IC50 did it give?
A: The IC50 was 0.049 µM.

Q: For H-PFHFFVYK-NH2, which IC50 is on record?
A: The IC50 was 100 µM.

Q: Which IC50 does the source give for H-PHPFHFFFVYK-OH [RIP] here?
A: The IC50 was 5.2 µM.

Q: With H-PHPFRFFVYK-OH as the compound, how does the IC50 read?
A: Its IC50 is 200 µM.
